Tests used:
MRC5 = assay: In vitro inhibitory activity on MRC5 fibroblast tissue cultures inoculated with virulent RH strain of Toxoplasma gondii; format: functional, cell-based; conditions: Homo sapiens
How it was run: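 Confluent MRC5 fibroblast monolayers inoculated with 2000 fresh RH tachyzoites; compounds added at various concentrations after 4 h, then 72 h further incubation. Eight uninfected and eight drug-free control wells per plate. Cold-methanol-fixed cultures assayed by ELISA with peroxidase-labelled anti-SAG-1 monoclonal antibody, read at 405 nm against uninfected blank. IC50 from linear regression of OD versus log concentration.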

Plasmodium falciparum = assay: In vitro inhibitory activity against chloroquine-resistant Plasmodium falciparum NF54-R in blood; format: functional, organism-based
Plasmodium yoelii yoelii = assay: In vitro inhibitory activity against hepatic stages of Plasmodium yoelii yoelii 265 BY; format: functional, organism-based

Row | Structure (SMILES) | IC50 (MRC5) [µM] | IC50 (Plasmodium falciparum) [µM] | IC50 (Plasmodium yoelii yoelii) [µM]
1 | COc1c(N2CCNC(C)C2)c(F)cc2c(=O)c(C(=O)O)cn(C3CC3)c12 (stereo not drawn) [GATIFLOXACIN] | 12.7 | 29 | 
2 | N[C@@H]1[C@H]2CN(c3nc4c(cc3F)c(=O)c(C(=O)O)cn4-c3ccc(F)cc3F)C[C@@H]12 [TROVAFLOXACIN] | 0.96 | 22 | 74
3 | N[C@@H]1[C@H]2CN(c3nc4c(cc3F)c(=O)c(C(=O)O)cn4C3CC3)C[C@@H]12 [TROVAFLOXACIN4] | 1.68 |  | 
4 | COc1c(N2C[C@@H]3CCCN[C@@H]3C2)c(F)cc2c(=O)c(C(=O)O)cn(C3CC3)c12 [MOXIFLOXACIN] | 10.9 | 45 | 
